Here are results for five molecules from ChEMBL document CHEMBL1134364, “Antipsoriatic anthrones with modulated redox properties. 5. Potent inhibition of human keratinocyte growth, induction of keratinocyte differentiation, and reduced membrane damage by novel 10-arylacetyl-1,8-dihydroxy-9(10H)-anthracenones” (J Med Chem, 2001).

For orientation: logP means a log measure of how a compound divides between an organic and an aqueous phase. A low value points to lower lipophilicity. As usually defined, the IC50 is the concentration needed to halve the response being measured. The low end stands for greater potency, the high end for weaker potency.

A short description of data set [1]: Partition coefficient (logP). It counts as physicochemical. The conditions noted are these: octanol/water.
Data set [2] can be described thus: Deoxyribose degradation activity was measured as hydroxyl radical formation.
Data set [3] can be described thus: (§1) Induction of Keratinocyte Differentiation in cross-linked envelope assay at 5 uM expressed as difference of the amount of cross-linked protein as a measure of HaCaT keratinocyte differentiation. Type of data set: functional, Homo sapiens. In short, it runs like this: (§2)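 HaCaT cultures were 144 h post-confluent; medium replaced, compound added from DMSO stocks diluted in DMEM (final DMSO 0.2%), controls DMSO or medium alone, 48 h. Cells were detached with trypsin/EDTA, lysed in SDS/β-ME, dot-blotted, TCA-heated, Coomassie-stained and scanned. Value is cross-linked protein minus vehicle, per mg protein (Bradford), mean ± SEM of 3 experiments.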

Data set [4] in a line: Concentration required to inhibit 50% growth of HaCaT cells. It counts as functional, cell-based. As to conditions: Homo sapiens. In short, it runs like this:
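HaCaT keratinocytes treated for 48 h. Proliferation read by counting dispersed cells under phase-contrast microscope. Growth inhibition tested for significance against control, N = 3, P < 0.01.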

Data set [5] in a line: Induction of Keratinocyte Differentiation in cross-linked envelope assay at 10 uM expressed as difference of the amount of cross-linked protein as a measure of HaCaT keratinocyte differentiation. Type of data set: functional, Homo sapiens. In outline:
as §2

Data set [6] in a line: (§3) Cytotoxic activity of LDH(mu) release in HaCaT cells was measured after treatment with 2 uM of the compound. Type of data set: functional, Homo sapiens. In short, it runs like this: (§4)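 HaCaT cells treated with 2 µM compound. Membrane damage read as lactate dehydrogenase activity (mU) released into the culture medium. N = 3, SD < 10%.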
Data set [7] is described as follows: Inhibition of LTB4 biosynthesis in bovine polymorphonuclear leukocytes using nordihydroguaiaretic acid. Type of data set: functional, cell-based, Bos taurus.
Data set [8] can be described thus: Induction of Keratinocyte Differentiation in cross-linked envelope assay at 1 uM expressed as difference of the amount of cross-linked protein as a measure of HaCaT keratinocyte differentiation. It counts as functional, Homo sapiens. In outline: as §2
The nature of data set [9]: Cytotoxic activity of LDH(mu) release in HaCaT cells was measured after treatment of 2 uM. Type of data set: functional, Homo sapiens. In outline:
as §4

The test system of data set [10] is HaCaT. Described as §1. It counts as cell-based. The conditions noted are these: Homo sapiens. In short, it runs like this: as §2
Data set [11] in a line: as §3. It counts as cell-based. As to conditions: human. In short, it runs like this: as §4

For the molecule `O=C1c2c(O)cccc2C(C(=O)Cc2c[nH]c3ccccc23)c2cccc(O)c21`, the lipophilicity (logP) in [1] was 3.77. For the same molecule, the Activity in data set [2] is < 0.3; in data set [3] it was 4.9 ug (mg of protein)-1; in data set [5], 6.2 ug (mg of protein)-1; in [8] it was 1.8 ug (mg of protein)-1. The IC50 in data set [4] amounted to 800 nM; in [7] it was 9000 nM. The LDH in data set [6] is reported as 174 MU.

`O=C1c2c(O)cccc2Cc2cccc(O)c21` [ANTHRALIN]: the Activity in [3] was 4.9 ug (mg of protein)-1; in data set [5] it was 5.8 ug (mg of protein)-1; in data set [8] it was 3.7 ug (mg of protein)-1. The molecule also showed a half-inhibitory concentration (IC50) in data set [4] of 700 nM. The same molecule showed an LDH in data set [9] of 294 MU.

With `Cc1ccc(CC(=O)C2c3cccc(O)c3C(=O)c3c(O)cccc32)cc1`, the log partition coefficient (logP) in [1] stood at 4.54. Also, the Activity in [3] is 4.2 ug (mg of protein)-1; in data set [5], 5.1 ug (mg of protein)-1; in data set [8] it was 2.1 ug (mg of protein)-1. The molecule further came in with a half-maximal inhibitory concentration (IC50) in data set [4] of 700 nM. In addition, in [6], the LDH is listed as 145 MU.

With `CN(O)C(=O)Cc1ccc(CC(=O)C2c3cccc(O)c3C(=O)c3c(O)cccc32)cc1`, the logP in [1] worked out at 3.02. The Activity was 0.51 in data set [2], 6.2 ug (mg of protein)-1 in [5] and 2.8 ug (mg of protein)-1 in data set [8]. This molecule also registered an Activity (ug (mg of protein)-1) in data set [10] of 5.5. Moreover, the concentration for half-maximal inhibition (IC50) in [4] amounted to 700 nM; in data set [7] it was 50 nM. Further, the LDH in [11] stood at 199 MU.

For the molecule `COc1ccc(CC(=O)C2c3cccc(O)c3C(=O)c3c(O)cccc32)cc1`, the values for the Activity in [3], in [5] and in [8] were 5.3 ug (mg of protein)-1, 5.8 ug (mg of protein)-1 and 2.3 ug (mg of protein)-1, respectively. In addition, the half-inhibitory concentration (IC50) in data set [4] was determined as 1100 nM; in [7] it was 500 nM. The molecule also had an LDH in [6] of 143 MU.
